Results reported in ChEMBL document CHEMBL4715765, “Fluoro analogs of bioactive oxy-sterols: Synthesis of an EBI2 agonist with enhanced metabolic stability” (Bioorg Med Chem Lett, 2016).

Columns and labels:
[1] = molecular target: T1, G-protein coupled receptor 183 (Homo sapiens, UniProt P32249); experiment: Agonist activity at Go2-q-coupled human EBI2 expressed in COS7 cell membranes assessed as stimulation of [35S]GTPgammaS binding preincubated for 20 mins followed by [35S]GTPgammaS addition and measured after 1 hr by scintillation counting analysis; format: functional, Membrane
T1 sequence (P32249 whole entry): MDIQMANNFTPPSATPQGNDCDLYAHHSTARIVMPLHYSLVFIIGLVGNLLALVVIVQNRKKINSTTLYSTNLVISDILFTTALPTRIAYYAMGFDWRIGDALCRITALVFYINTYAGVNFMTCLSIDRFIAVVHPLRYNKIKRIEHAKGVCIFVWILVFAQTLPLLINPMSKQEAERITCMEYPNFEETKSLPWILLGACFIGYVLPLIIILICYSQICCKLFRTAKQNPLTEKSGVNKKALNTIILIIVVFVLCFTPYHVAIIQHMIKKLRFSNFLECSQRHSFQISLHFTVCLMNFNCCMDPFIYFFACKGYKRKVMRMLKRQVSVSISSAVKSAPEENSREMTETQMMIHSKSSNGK
Method in brief: (§1)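 [35S]GTPγS binding measured on COS7 cells transiently transfected with human, rat or mouse EBI2, using a Gαo2 chimera set-up. Concentration-response testing ran up to a top concentration of 1. EC50 and % Emax were taken from the curves, with Emax referenced to 7α,25-OHC.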

[2] = molecular target: G-protein coupled receptor 183 (Rattus norvegicus, UniProt D4A7K7); experiment: Agonist activity at Go2-q-coupled rat EBI2 expressed in COS7 cell membranes assessed as stimulation of [35S]GTPgammaS binding preincubated for 20 mins followed by [35S]GTPgammaS addition and measured after 1 hr by scintillation counting analysis; set-up: species or system Membrane; method in brief: as §1
Chain of G-protein coupled receptor 183 (Rattus norvegicus, UniProt D4A7K7) (D4A7K7 whole entry): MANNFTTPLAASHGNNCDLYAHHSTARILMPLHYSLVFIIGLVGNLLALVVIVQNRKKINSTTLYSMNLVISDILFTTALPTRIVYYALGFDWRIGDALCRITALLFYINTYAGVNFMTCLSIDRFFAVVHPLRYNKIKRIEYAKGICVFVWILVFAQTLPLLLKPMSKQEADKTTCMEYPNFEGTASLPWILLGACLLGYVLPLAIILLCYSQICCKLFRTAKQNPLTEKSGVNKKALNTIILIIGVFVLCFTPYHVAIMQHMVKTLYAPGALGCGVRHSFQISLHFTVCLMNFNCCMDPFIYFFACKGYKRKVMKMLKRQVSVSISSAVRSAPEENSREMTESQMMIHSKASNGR

[3] = molecular target: G-protein coupled receptor 183 (Mus musculus, UniProt Q3U6B2); experiment: Agonist activity at Go2-q-coupled mouse EBI2 expressed in COS7 cell membranes assessed as stimulation of [35S]GTPgammaS binding preincubated for 20 mins followed by [35S]GTPgammaS addition and measured after 1 hr by scintillation counting analysis; format: functional, Membrane; method in brief: as §1
Chain of G-protein coupled receptor 183 (Mus musculus, UniProt Q3U6B2) (Q3U6B2 whole entry): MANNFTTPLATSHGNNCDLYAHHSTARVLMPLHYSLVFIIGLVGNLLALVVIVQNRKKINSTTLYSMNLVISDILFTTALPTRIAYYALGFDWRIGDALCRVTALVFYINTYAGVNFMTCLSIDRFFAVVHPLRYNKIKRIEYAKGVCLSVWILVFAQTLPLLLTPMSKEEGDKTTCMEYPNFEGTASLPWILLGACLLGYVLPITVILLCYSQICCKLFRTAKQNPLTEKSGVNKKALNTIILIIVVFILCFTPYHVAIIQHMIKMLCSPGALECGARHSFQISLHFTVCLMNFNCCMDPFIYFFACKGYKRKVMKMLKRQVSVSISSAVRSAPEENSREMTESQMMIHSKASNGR

[4] = molecular target: T1, G-protein coupled receptor 183; experiment: Agonist activity at Go2-q-coupled human EBI2 expressed in COS7 cell membranes assessed as stimulation of [35S]GTPgammaS binding at 1 uM preincubated for 20 mins followed by [35S]GTPgammaS addition and measured after 1 hr by scintillation counting analysis relative to control; format: functional; conditions: Membrane, filed as agonist, time 80.0 min; method in brief: as §1
[5] = molecular target: G-protein coupled receptor 183 (Rattus norvegicus) (UniProt D4A7K7); experiment: Agonist activity at Go2-q-coupled rat EBI2 expressed in COS7 cell membranes assessed as stimulation of [35S]GTPgammaS binding at 1 uM preincubated for 20 mins followed by [35S]GTPgammaS addition and measured after 1 hr by scintillation counting analysis relative to control; conditions: Membrane, filed as agonist, time 80.0 min; method in brief: as §1
Chain of G-protein coupled receptor 183 (Rattus norvegicus) (D4A7K7 whole entry): as the sequence (D4A7K7 whole entry) above

[6] = molecular target: G-protein coupled receptor 183 (Mus musculus) (UniProt Q3U6B2); experiment: Agonist activity at Go2-q-coupled mouse EBI2 expressed in COS7 cell membranes assessed as stimulation of [35S]GTPgammaS binding at 1 uM preincubated for 20 mins followed by [35S]GTPgammaS addition and measured after 1 hr by scintillation counting analysis relative to control; format: functional; conditions: Membrane, filed as agonist, time 80.0 min; method in brief: as §1
Chain of G-protein coupled receptor 183 (Mus musculus) (Q3U6B2 whole entry): as the sequence (Q3U6B2 whole entry) above

[7] = Metabolic stability in mouse liver microsomes assessed as half life; format: ADME, Microsome
[8] = Metabolic stability in rat liver microsomes assessed as half life; format: ADME, Microsome
[9] = Metabolic stability in human liver microsomes assessed as half life; format: ADME, Microsome
[10] = Elimination half-life in po dosed mouse; format: ADME, organism-based; conditions: in vivo, read-out: beta t1/2 (converted)
[11] = molecular target: T1, G-protein coupled receptor 183; experiment: Agonist activity at Go2-q-coupled EBI2 (unknown origin) expressed in COS7 cell membranes assessed as stimulation of [35S]GTPgammaS binding preincubated for 20 mins followed by [35S]GTPgammaS addition and measured after 1 hr by scintillation counting analysis; format: functional, Membrane
Method in brief: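 [35S]GTPγS binding measured in membranes of COS7 cells transiently transfected with human, rat or mouse EBI2, with receptor coupled through Go2. Compounds tested as concentration-response series (log M plots) to give EC50 and % Emax for each species' receptor.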

[12] = Cmax in mouse at 20 mg/kg, sc; format: ADME, organism-based; set-up: route subcutaneous, dose 20 mg/kg; conditions: in vivo
[13] = Tmax in mouse at 20 mg/kg, sc; format: ADME, organism-based; conditions: in vivo
[14] = Cmax in mouse at 20 mg/kg, ip; format: ADME, organism-based; set-up: route intraperitoneal, dose 20 mg/kg; conditions: in vivo
[15] = Tmax in mouse at 20 mg/kg, ip; format: ADME, organism-based; conditions: in vivo
[16] = AUClast in mouse at 20 mg/kg, ip; format: ADME, organism-based; set-up: route intraperitoneal, time 0 - last, dose 20 mg/kg; conditions: in vivo
[17] = Terminal half life in mouse at 20 mg/kg, ip; format: ADME, organism-based; conditions: in vivo, read-out: beta t1/2 (converted)
[18] = AUClast in mouse at 20 mg/kg, sc; format: ADME, organism-based; set-up: time 0 - last, route subcutaneous, dose 20 mg/kg; conditions: in vivo
[19] = Terminal half life in mouse at 20 mg/kg, sc; format: ADME, organism-based; conditions: in vivo, read-out: beta t1/2 (converted)

| Structure (SMILES) | EC50 [1] | EC50 [2] | EC50 [3] | Emax [4] | Emax [5] | Emax [6] | half-life [7] | half-life [8] | half-life [9] | EC50 [11] | other results |
| --- | --- | --- | --- | --- | --- | --- | --- | --- | --- | --- | --- |
| C[C@H](CCCC(C)(C)O)[C@H]1CC[C@H]2[C@H]3[C@H](CC[C@]12C)[C@@]1(C)CC[C@H](O)CC1=C[C@]3(O)C(F)(F)F | 0.102 nM | 1.08 nM | 1.64 nM | 122% | 116% | 136% | > 180 min | 31 min | 131 min | – | half-life [10]: 600 min |
| C[C@H](CCCC(C)(C)O)[C@H]1CC[C@H]2[C@H]3[C@H](CC[C@]12C)[C@@]1(C)CC[C@H](O)CC1=C[C@@]3(O)C(F)(F)F | 4.1 nM | 14.4 nM | 14.4 nM | 100% | 88% | 60% | – | – | – | – | – |
| CC(CO)CCC[C@@H](C)[C@H]1CC[C@H]2[C@H]3C(CC[C@]12C)[C@@]1(C)CC[C@H](O)CC1=C[C@H]3O (single isomer, unassigned) | – | – | – | – | – | – | – | – | – | 1.3 nM | – |
| CC(CO)CCC[C@@H](C)[C@H]1CC[C@H]2[C@H]3C(CC[C@]12C)[C@@]1(C)CC[C@H](O)CC1=C[C@@H]3O (single isomer, unassigned) | – | – | – | – | – | – | – | – | – | 51 nM | – |
| C[C@H](CCCC(C)(C)O)[C@H]1CC[C@H]2[C@@H]3[C@@H](O)C=C4C[C@@H](O)CC[C@]4(C)[C@H]3CC[C@]12C | – | – | – | – | – | – | – | – | – | 2.1 nM | – |
| C[C@H](CCCC(C)(C)O)[C@H]1CC[C@H]2[C@@H]3[C@H](O)C=C4C[C@@H](O)CC[C@]4(C)[C@H]3CC[C@]12C | 0.032 nM | 1.31 nM | 0.702 nM | 100% | 100% | 100% | 11 min | 15 min | 30 min | 0.14 nM | Cmax [12]: 4.33 µg/mL; Tmax [13]: 19.8 min; Cmax [14]: 4.46 µg/mL; Tmax [15]: 15 min; AUC(0-t) [16]: 2.94 µg·h/mL; half-life [17]: 24 min; AUC(0-t) [18]: 3.15 µg·h/mL; half-life [19]: 30 min |
